PostGolgi yeast = growth inhibition of a yeast mutant, post-Golgi transport screen; post-Golgi transport phenotypic cell assay; inhibition, % at 10 µM; AID 739; 98,000 compounds, 0.9% hits;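 also: yeast cells grown in 1536-well plates; yeast grown about 18 h at 30C before absorbance read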
E coli WT exp = E. coli BW25113 growth inhibition, expanded screen; OD600 absorbance; growth inhibition, % at 100 µM; 98,000 compounds, 0.15% hits; AID 710;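 active = growth inhibition above about 50% at one test dose, limit read from the data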;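 also: growth measured after 20 h incubation at 37 °C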
PostGolgi ctrl = yeast control strain growth, post-Golgi counter-screen. efflux-deficient yeast background strain, growth absorbance A615, 16 h. inhibition, % at 10 µM. 98,000 compounds, 5% hits. AID 738
PLAP act = activators of human placental alkaline phosphatase. P05187. purified PLAP enzyme, luminescent substrate read-out; hits give high values. activation fold at 20 µM. 96,000 compounds, 1.2% hits. AID 696; in the data active = activation fold above about 2
Target sequence (P05187 whole entry, looked up): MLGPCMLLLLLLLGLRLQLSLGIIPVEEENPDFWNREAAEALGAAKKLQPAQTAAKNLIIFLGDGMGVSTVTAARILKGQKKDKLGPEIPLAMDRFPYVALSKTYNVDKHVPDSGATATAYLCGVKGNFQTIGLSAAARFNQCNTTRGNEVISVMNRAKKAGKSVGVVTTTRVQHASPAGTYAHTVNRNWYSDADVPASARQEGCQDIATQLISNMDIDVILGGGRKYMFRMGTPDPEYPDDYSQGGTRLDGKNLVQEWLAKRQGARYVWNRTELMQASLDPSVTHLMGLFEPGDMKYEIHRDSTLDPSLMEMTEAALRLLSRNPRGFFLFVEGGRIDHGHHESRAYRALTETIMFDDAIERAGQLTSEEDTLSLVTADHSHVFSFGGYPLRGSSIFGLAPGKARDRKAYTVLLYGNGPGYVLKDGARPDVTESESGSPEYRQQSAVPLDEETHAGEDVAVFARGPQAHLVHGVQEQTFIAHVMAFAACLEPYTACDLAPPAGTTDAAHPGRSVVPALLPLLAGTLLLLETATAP
Ecoli tolC = E. coli tolC mutant growth inhibition | E. coli BW25113 tolC mutant growth, OD615 | growth inhibition, % at 10 µM (by protocol) | 65,000 compounds, 2.2% hits | AID 573;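 active = growth inhibition at or above a cutoff equal to the mean over every tested compound plus 3 SD, cut at about 60% in these data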;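 also: growth measured after 20 h incubation at 37 °C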
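Test system: E. coli BW25113 ΔtolC::kan bacteria; incubation: 37 °C, 20 h exposure; medium: LB broth supplemented with 50 µg/mL kanamycin; read-out basis: percent growth inhibition; signal: A615 absorbance measurement; compound: 10 µM final, single dose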
The depositor's hits bear a star; / = no result given. Shown are actives, neighbours in structure and some others; about 7.2% of the full set was active somewhere. Rule as the data show it, unless noted: active = inhibition above about 30%; inactive = the rest.

SMILES | PostGolgi yeast | E coli WT exp | PostGolgi ctrl | PLAP act | Ecoli tolC
S=c1[nH]nc(-c2ccco2)n1/N=C/c1ccc(Cl)cc1Cl | -6 | -3 | 39* | 1 | /
COc1ccc(C(=O)OC(C(=O)c2ccccc2)c2ccccc2)cc1 (stereo not drawn) | -1 | -21 | 66* | 0.9 | /
COc1ccc(CNc2oc(Cc3cccc4ccccc34)nc2C#N)cc1 | -6 | -21 | 35* | 1.2 | 59
O=C(Oc1ccc(/C=N/O)cc1)c1ccccc1 | 12 | 13 | 31* | 0.9 | 9
CCOC(=O)N1CCN(CC(=O)Nc2ccc(Oc3ccccc3)cc2)CC1 | 4 | 2 | 32* | 1.7 | /
COc1ccc(-n2c3c(c(=O)[nH]c2=O)C(C(F)(F)F)(C(F)(F)F)N=C(CC(C)C)N3)cc1 | -2 | -4 | 12 | 1 | /
O=C(COc1ccccc1)N(CCc1ccccc1)c1nc(-c2ccc(F)cc2)cs1 | 2 | -14 | 15 | 1 | /
CN1CCN(CC(=O)Nc2ccc(Oc3ccccc3)cc2)CC1 | 10 | 1 | 28 | 1.4 | -23
COCc1nnc(NC(=O)c2ccc(S(=O)(=O)N(C)C3CCCCC3)cc2)o1 | -5 | 6 | 9 | 1.7 | 95*
O=C(Nc1ccc2c(c1)nc1n2CCOC1)c1ccccc1 | -4 | 1 | -2 | 0.9 | -6
COc1ncnc2c1NC1=C(S2)C(=NCCC(=O)O)CC(C)(C)C1 | -1 | 9 | -4 | 1.1 | /
N#Cc1nc(COc2ccc(Br)cc2)oc1N1CCN(Cc2ccccc2)CC1 | 0 | -20 | 20 | 1.2 | 7
CCOc1ccc(C/C(N)=N/n2cnnc2)cc1 | 14 | 2 | 4 | 0.8 | /
COC(=O)c1ccc2c(=O)n(CC3CCCO3)c(SCC(=O)Nc3ccccc3OC)nc2c1 (stereo not drawn) | -9 | -10 | 33* | 1 | 16
O=c1c2ccccc2nnn1CSc1ccc2c(c1)OCCO2 | 3 | -12 | 19 | 0.9 | 13
CCCNS(=O)(=O)c1ccc(OCC(=O)N2CCC(C(=O)OCC)CC2)cc1 | -7 | 4 | 31* | 1 | 49
COC(=O)c1ccc(C(c2c(N)n(CC(C)C)c(=O)[nH]c2=O)N2CCN(c3ccccc3)CC2)cc1 (stereo not drawn) | -17 | -6 | 35* | 1.8 | 3
COc1ccc(CCNC(=O)c2cc(-c3ccc(C)cc3O)n[nH]2)cc1OC | -2 | -9 | 20 | 2* | /
c1csc(-c2nc3nc4ccccc4nc3n2Cc2ccc3c(c2)OCO3)c1 | -6 | -4 | 44* | 1.5 | 66*
Cc1cc(C)n(CCc2nc3c4ccccc4n(CC(=O)Nc4ccc(Cl)cc4F)c(=O)n3n2)n1 | / | / | / | / | 2
Cc1cccc(-n2nnc(C(=O)N3CCc4ccccc4C3)c2N)c1 | -1 | -14 | 34* | 1 | 55
CSc1nc(NC(C)(C)C)nc(Oc2ccc(=O)n(C)n2)n1 | -16 | 1 | -4 | 0.8 | /
FC(F)(F)c1cc(-c2ccco2)nc(NCc2cccnc2)n1 | 3 | -7 | 3 | 1.2 | 12
COc1ccc(OC)c(C(C)NC=O)c1 (stereo not drawn) | 4 | 6 | 39* | 0.9 | -5
O=S(=O)(CC(O)COc1ccccc1Cl)c1ccccc1 (stereo not drawn) | -14 | 9 | 6 | 1 | /
SMILES | PostGolgi yeast | E coli WT exp | PostGolgi ctrl | PLAP act | Ecoli tolC
CCCCS(=O)(=O)NC1=NCN(CCOC(=O)c2ccccc2)CN1 | / | / | / | / | -4
Cc1nc2c3ccccc3nc(SCC(=O)N3CC(C)CC(C)C3)n2n1 (stereo not drawn) | 0 | 0 | 32* | 1.4 | /
CCOC(=O)C1C(=O)NC(c2ccccc2)=NC1c1ccc(Cl)cc1 (stereo not drawn) | -3 | -1 | 14 | 0.9 | /
COc1ccc(/C=C(\NC(=O)c2ccccc2)C(=O)N/N=C/c2ccncc2)cc1 | 0 | 8 | -7 | 1.1 | /
CC1CCN(c2cc(N)c(Cl)cc2[N+](=O)[O-])CC1 | -6 | 11 | 38* | 0.9 | /
CCCc1cc(-c2n[nH]c(C(=O)OCC)c2-c2cscn2)c(O)cc1O | 7 | 6 | 2 | 2.1* | /
CCn1c(SCC(=O)NCc2ccccc2)nnc1-c1c[nH]c2ccccc12 | -7 | 9 | 1 | 1.1 | /
CSc1nc(-c2ccccc2)nc(N2CCCC2)c1C(C)=O | -7 | -1 | 39* | 0.9 | 75*
Cc1cc(Br)ccc1NC(=O)CN1C(=O)C2C3CC(c4ccccc4)C(C3)C2C1=O (stereo not drawn) | 2 | -10 | 53* | 1.2 | /
Cc1ccc([N+](=O)[O-])cc1NC(=O)CCCOc1ccccc1 | 4 | -5 | 3 | 0.8 | /
CCN(c1ccccc1)S(=O)(=O)c1ccc(F)cc1C | -6 | -5 | 1 | 0.9 | 33
CCOC(=O)CCCOC(=O)c1ccc(S(=O)(=O)N(C)C)cc1 | -4 | -3 | -9 | / | 1
Cn1c(SCC(=O)c2ccccc2)nnc1-c1cccc(N)c1 | -6 | 8 | 10 | 1.1 | /
COc1ccccc1N1CCN(C(=O)c2ccc(C(C)(C)C)cc2)CC1 | -2 | -4 | 36* | 1.5 | 49
Cc1sc(-c2ccncc2)nc1OC(=O)c1cc(Cl)cc(Cl)c1 | -3 | -1 | 32* | 0.9 | /
NC(=O)c1cccc2c3c([nH]c12)CCCC3 | 7 | 8 | 11 | 0.9 | 1
Cc1ccc2oc(=O)c3cnn(CC(=O)N(CCCN4CCOCC4)Cc4ccco4)c3c2c1 | 7 | -4 | -2 | / | -11
O=C(c1cccc(F)c1)N1CCN(C(=O)c2cc3ncc(Br)cn3n2)CC1 | -6 | -2 | 10 | 1 | /
CCC(=O)Nc1ccc(-c2nnc(-c3ccccc3)o2)cc1 | 0 | -10 | 40* | 1 | -6
O=C1c2ccccc2C(=O)C1c1nccc2ccccc12 | 4 | 1 | 61* | 0.8 | 18
C=CCSc1nnc2c(n1)OC(c1c(C)[nH]n(-c3ccccc3)c1=O)Nc1ccccc1-2 (stereo not drawn) | 3 | -7 | 40* | 1.4 | /
COc1ccc2c(=O)c3c(=O)n(Cc4ccco4)c(-c4ccc(C)cc4)nc3oc2c1 | 6 | -5 | 44* | 1.5 | 48
Brc1ccc2nc(CSc3ncn[nH]3)cn2c1 | -1 | 15 | 26 | 2.8* | -1
O=C(c1noc2c1CCc1ccccc1-2)N1CCc2ccccc2C1 | 1 | -8 | 33* | 1.2 | 87*
COc1ccc(N2CCN(C(=O)CC3NC4CCCCC4NC3=O)CC2)cc1 (stereo not drawn) | 2 | 4 | -1 | 1 | -13
SMILES | PostGolgi yeast | E coli WT exp | PostGolgi ctrl | PLAP act | Ecoli tolC
CC(=O)N1C=CN(C(C)=O)C(c2cn(C)c3ccccc23)C1c1cn(C)c2ccccc12 (stereo not drawn) | -4 | -2 | 34* | 1.8 | 21
CCC(c1nnnn1C1CCCC1)N1CCN(c2ccccc2F)CC1 (stereo not drawn) | 2 | -4 | 27 | 1.3 | 7
CCOC(=O)N1CCN(C(=O)CSCC(=O)Nc2nc(-c3cccs3)cs2)CC1 | / | / | / | / | -4
Cc1cc(C)nc(SCNC(=O)c2ccc(F)cc2)n1 | 32* | -3 | 13 | 1.1 | -3
CC(C)C(=O)Nc1ccc(-c2nc3cccnc3o2)cc1 | -4 | 3 | 4 | 1.3 | -3
COc1cc(C2/C(=C(/O)c3ccc(F)cc3)C(=O)C(=O)N2CCCC(=O)O)ccc1O (stereo not drawn) | 11 | -8 | -5 | 1 | 0

Screens as filed in PubChem.
